From the EternaBench riboswitch data

Tested on: MS2 coat protein
Assay: apparent Kd, MS2 coat protein; higher = weaker binding; RNA-MaP array; FMN 200 µM where present
Procedure, shortened: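 SNAP-549-labelled MS2 coat protein, doubled from 0.7 or 1.5 nM to 3 µM, was titrated over designs transcribed by stalled E. coli RNA polymerase on Illumina sequencing-chip clusters. Titrations were run without and then with constant ligand in 100 mM Tris-HCl pH 7.5, 80 mM KCl, 4 mM MgCl2, BSA, DTT, yeast tRNA and Tween-20. The apparent Kd is the median of filtered per-cluster fits to green signal normalised to red-channel RNA signal and control-cluster median Fmax.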

[1] = designed as: OFF switch for flavin mononucleotide, no ligand
[2] = ligand present: flavin mononucleotide, designed as: OFF switch for flavin mononucleotide
[3] = designed as: ON switch for flavin mononucleotide, no ligand
[4] = ligand present: flavin mononucleotide, designed as: ON switch for flavin mononucleotide

Sequence	apparent Kd [1]	apparent Kd [2]	apparent Kd [3]	apparent Kd [4]
GUUGGGUGUCAUGUCGCACAUGAGGAUCACCCAUGUAGGAGGUAGGAUAUCCACGAGAAACAAGCGGAGAAGGGCCAUUAGCGU	27.9 nM	31.3 nM	–	–
CUUUUGUGAGGAUAUCAGUAGUAAAAAAAUAAAAUUACUACUGAGAAGGCACAUGAGGAUCACCCAUGUUCCUC	30.7 nM	237 nM	–	–
GUCAGCUCGUGAGGAUAUACAACACUGCUUCGGCACUGUAUUAAGAUCACAUGAGGAUCACCCAUGUAGAAGGCACGAGCUGAU	8.62 nM	104 nM	–	–
CUGACAGCGCAGAAGGGAGAUCCUACAUGAGGAUCACCCAUGUGGGCUCUCAGGAUAUGCACGUGUAUGCUGAAAGUAGCAUUG	–	–	17.2 nM	7.17 nM
AUGGGCUAAGGAUAUAGACGACGACACAUGAGGAUCACCCAUGUCAGUAAUGGGUCUUGGCUAGAAGGUAGAACCC	44.5 nM	72.7 nM	–	–
CCAUUUCUGUAAGGAUAUAUAAACAUGACGAUACAUGAGGAUCACCCAUGUGUAGAAGGUACAAAUACAUAUAAUACAAUGCUC	13.1 nM	11.7 nM	–	–
UUAAAUCGAAACAUGAGGAUCACCCAUGUGUUGUAAUUAACAUAGGAUAUGUAAAUACUUUUUUAAUAGAAGGAUGAUAAUACU	–	–	17 nM	12.9 nM
GGAAAGCAAGGAUAUACAAACAAACAAACAAACAAAAGGGAACAUGAGGAUCACCCAUGUAGAAGGUGCAAACA	41.7 nM	37.5 nM	–	–
UCUCGACAUGAGGAUCACCCAUGUCAGGAUAUUGUGUUUGAGGUUUUUUACCUUUUGACAAGAAGGGAUGUGUG	–	30.4 nM	–	–
UUUUACGGAGGAUAUACAUUUUUUUUAUUAUCCUCAUUAUUACAUGAGGAUCACCCAUGUAGAAGGCCGAUUUU	42.6 nM	173 nM	–	–
GUUUCGUGAGGAUAUGUGGCUUCGAUCGUGCGAUCGAGGCUACAGAAGGCACAUGAGGAUCACCCAUGUUCCUC	45.2 nM	612 nM	–	–
CAGUCUACAGGAUAUACAUGAGGAUCACCCAUGUGUAUCAACCUUCUGUAAUCCACAUGUAGAAGGGUAGACUG	14.8 nM	13.5 nM	–	–
GUGCACAUUCGAGGAUAUCGGAGAGAGAUCCUUCGAGAAGGCGAUUCAUGCUGUGUUAUUCUGGACAUGAGGAUCACCCAUGUG	–	–	326 nM	172 nM
ACUGGUCGAGGAUAUACAUGAGGAUCACCCAUGUGAUUAGCAGUCCUCGGACUGCAAUGUAGAAGGCGACCAGU	370 nM	842 nM	–	–
GGUGCGUAUGUGAGGAUAUGCUGGUCCUUGGAUCAGCAGAAGGCACAUGAGGAUCACCCAUGUGGUGUCGUACC	357 nM	23.5 nM	–	–
ACACAGGGAGGAUAUACAUGAGGAUCACCCAUGUAGAGUGGAUUGGGAUUGCUAUCAAGUAGAAGGCUUUAGUG	56.1 nM	122 nM	–	–
UGGACCGAGCUGUCGGUUGGCUCUUAGGAUAUGACAUGAGGAUCACCCAUGUGGGAUCUAAAUUGUCAGAAGGAGGGUUCUGGG	48.3 nM	40.3 nM	–	–
CCCAAACUUGGGCUUGGUGGUGCAUAGGAUAUGCUUGAACAUGAGGAUCACCCAUGUGCAACUGUGCAGAAGGGUGCAGGGCCU	–	–	12.7 nM	8.31 nM
GAUCUGAUAGGAUAUACAUGAGGAUCACCCAUGUGCGAGCUAGCGAAAGCUAGCUCAGGUAGAAGGGUCAGAUC	12 nM	15.5 nM	–	–
CAGGCGGAGUCAGGAUAUGCACGGUGGACCCAUAACAUGAGGAUCACCCAUGUUACUACGCCUCAGCAGAAGGGACAACCUCCU	–	–	28.7 nM	6.21 nM
